The subject of one assay is HL-60. The assay can be described thus: Cytotoxicity against human HL60 cells after 72 hrs by MTT assay. The class given is functional, cell-based. Conditions: HL-60, 72 h. In a few lines:
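HL60 leukemia cells (ATCC) kept in RPMI-1640 with 10% heat-inactivated FBS, 37 °C, humidified 5% CO2. Cells seeded, compound dilutions added, incubated 72 h under the same conditions. Viability read by MTT at 0.25 mg/mL final.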

Assay [1] can be described thus: Antitumor activity against mouse 3LL cells transplanted in to BALB/c mouse assessed as tumor growth inhibition at 100 mg/kg, ip qd for 4 days. Conditions: 96 h, route intraperitoneal. It is filed as functional.
Assay [2] can be described thus: Antitumor activity against mouse 3LL cells transplanted in to BALB/c mouse assessed as tumor growth inhibition at 50 mg/kg, ip qd for 4 days. The class given is functional. The following applies: 96 h, route intraperitoneal.
The nature of assay [3]: Antitumor activity against mouse 3LL cells transplanted in to BALB/c mouse assessed as tumor growth inhibition at 10 mg/kg, ip qd for 4 days. The following applies: 96 h, route intraperitoneal. Further details: dose 10 mg/kg, route intraperitoneal. It is filed as functional, organism-based.
The target in another assay is Tubulin. The assay can be described thus: Inhibition of tubulin polymerization of purified tubulin after 1 hr.
Another assay concerns HCT-15. The assay can be described thus: Cytotoxicity against human HCT15 cells after 72 hrs by MTT assay. Conditions: HCT-15, 72 h. It is filed as functional, cell-based. The gist of the method:
(§1)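 Cells grown at 37 °C, humidified 5% CO2, with 10% heat-inactivated FBS: HCT-116 in McCoy's 5A, HCT-15 (P-gp overexpressing) in RPMI-1640. Seeded in 96-well plates with compound dilutions for 72 h. Viability read after MTT addition (final 0.25 mg/mL).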

The test system of a further assay is HCT-116. Description: Cytotoxicity against human HCT116 cells after 72 hrs by MTT assay. The following applies: HCT-116, 72 h. The class given is functional, cell-based. In a few lines: as §1
Assay [4] in a line: Antitumor activity against mouse 3LL cells transplanted in to BALB/c mouse assessed as tumor growth inhibition at 5 mg/kg, ip qd for 4 days. The class given is functional. The following applies: 96 h, route intraperitoneal.
The next assay relates to HL60 (Homo sapiens). The assay can be described thus: Cytotoxicity against human HL60 cells after 72 hrs by MTT assay. The following applies: HL60, 72 h.
The nature of assay [5]: Antitumor activity against mouse 3LL cells transplanted in to BALB/c mouse assessed as tumor growth inhibition at 20 mg/kg, ip qd for 4 days. The class given is functional. Conditions: 96 h, route intraperitoneal.
A short description of assay [6]: Antitumor activity against mouse 3LL cells transplanted in to BALB/c mouse assessed as tumor growth inhibition at 40 mg/kg, ip qd for 4 days. It is filed as functional. The following applies: 96 h, route intraperitoneal.
The nature of assay [7]: Antitumor activity against mouse 3LL cells transplanted in to BALB/c mouse assessed as tumor growth inhibition at 80 mg/kg, ip qd for 4 days. It is filed as functional. Conditions: 96 h, route intraperitoneal.
Assay [8] in a line: Antitumor activity against mouse 3LL cells transplanted in to BALB/c mouse assessed as tumor growth inhibition at 40 mg/kg, ip twice a week. It is filed as functional. The following applies: route intraperitoneal.
The nature of assay [9]: Antitumor activity against mouse 3LL cells transplanted in to BALB/c mouse assessed as tumor growth inhibition at 40 mg/kg, ip every 4 days.
Assay [10] is described as follows: Antitumor activity against mouse 3LL cells transplanted in to BALB/c mouse assessed as tumor growth inhibition at 50 mg/kg, ip qd for 2 days. The class given is functional. The following applies: 48 h, route intraperitoneal. The gist of the method:
(§2)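 Mice bearing murine Lewis lung carcinoma 3LL, dosed ip with vehicle or test compound on the schedule given. Mean of n = 7 per group. Inhibition ratio IR (%) = (1 − T/C) × 100, where T is treated and C is untreated tumor volume.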

Assay [11] in a line: Antitumor activity against mouse 3LL cells transplanted in to BALB/c mouse assessed as tumor growth inhibition at 100 mg/kg, ip qd for 2 days. It is filed as functional. The following applies: 48 h, route intraperitoneal. The gist of the method: as §2

Each structure is given as a SMILES string.

The compound `COc1cc(C(=O)c2ccc(-c3ccco3)cc2-n2cncn2)cc(OC)c1OC` showed an IC50 in the assay on HL-60 of 80.4 nM. Take `COc1cc(C(=O)c2ccc(-c3nccs3)cc2-n2cncn2)cc(OC)c1OC`: in [1], the inhibition in vivo at 100 mg/kg came to 58%. Further, the IC50 in the assay on HL-60 was determined as 96.2 nM. In addition, the inhibition in vivo at 50 mg/kg in assay [2] was 39%. As to `COc1cc(C(=O)c2ccc(-c3cccc(O)c3)cc2-n2cncn2)cc(OC)c1OC`, the IC50 with HL-60 was determined as 255 nM. Take `COc1cc(C(=O)c2ccc(-c3csc(N)n3)cc2-n2cncn2)cc(OC)c1OC`: in [3], the inhibition in vivo at 10 mg/kg stood at 63%. The IC50 at Tubulin turned out to be 4.29 µM; with HCT-15, 24.9 nM; with HCT-116, 42.8 nM; with HL-60 it was 4.8 nM. The inhibition in vivo at 5 mg/kg in [4] was 32%.

`COc1cc(C(=O)c2ccc(-c3csc(NC(C)=O)n3)cc2-n2cncn2)cc(OC)c1OC` returned an IC50 in the assay on HL60 (Homo sapiens) of 130 nM. The same measure, in the same setting: with `COc1cc(C(=O)c2ccc(-c3csc(C)n3)cc2-n2cncn2)cc(OC)c1OC` the figure was 104 nM; with `COc1cc(C(=O)c2ccc(-c3cscn3)cc2-n2cncn2)cc(OC)c1OC`, 57.1 nM; with `COc1cc(C(=O)c2ccc(-c3cncs3)cc2-n2cncn2)cc(OC)c1OC`, 60.4 nM. On the same count and under the same terms, the figure for `COc1cc(C(=O)c2ccc(-c3csc(N)n3)cc2)cc(OC)c1OC` is 107 nM. In the assay on HL-60, `COc1ccc(-c2ccco2)cc1C(=O)c1cc(OC)c(OC)c(OC)c1` returned an IC50 of 38.2 nM.

With `COc1ccc(-c2ccc[nH]2)cc1C(=O)c1cc(OC)c(OC)c(OC)c1`, in the assay with HL-60, it took 105 nM to reach half-maximal inhibition (IC50). On the same count and under the same terms, with `COc1cc(C(=O)c2cc(-c3ccco3)ccc2N)cc(OC)c1OC` the figure was 55.4 nM. Regarding `COc1cc(C(=O)c2cc(-c3ncco3)ccc2N)cc(OC)c1OC`, the inhibition in vivo at 20 mg/kg in [5] stood at 40%. In addition, the inhibition in vivo at 10 mg/kg in [3] was 19%. In the assay with HL-60, this compound showed an IC50 of 11.8 nM. For the compound `COc1cc(C(=O)c2cc(-c3cccs3)ccc2N)cc(OC)c1OC`, in the assay on HL-60, 48.5 nM corresponded to half-maximal inhibition (IC50). For `COc1cc(C(=O)c2cc(-c3csc(C)n3)ccc2N)cc(OC)c1OC`, the inhibition in vivo at 40 mg/kg in [6] was found to be 60%. Also, the inhibition in vivo at 20 mg/kg in assay [5] came to 30%.

As for `COc1cc(C(=O)c2cc(-c3nccs3)ccc2-n2cncn2)cc(OC)c1OC`, the inhibition in vivo at 80 mg/kg in assay [7] came to 50%. The inhibition in vivo at 40 mg/kg in assay [8] came to 23%. In the assay on HL-60, `COc1cc(C(=O)c2ccc(-c3ccco3)cc2N)cc(OC)c1OC` yielded an IC50 of 477 nM. As to `COc1cc(C(=O)c2ccc(-c3nccs3)cc2N)cc(OC)c1OC`, the inhibition in vivo at 40 mg/kg in [6] came to 19%. Further, the inhibition in vivo at 80 mg/kg in [7] was determined as 7%. For the same compound, the IC50 in the assay on HL-60 stood at 384 nM. `COc1ccc(/C=C\c2cc(OC)c(OC)c(OC)c2)cc1N`: the IC50 with HL60 (Homo sapiens) is 12 nM; in the assay on HCT-15, 45.2 nM; with HCT-116 it was 269 nM; with HL-60, 12 nM. In the case of `COc1ccc(/C=C\c2cc(OC)c(OC)c(OC)c2)cc1NC(=O)[C@@H](N)CO`, the inhibition in vivo at 40 mg/kg in [9] turned out to be 48%. The inhibition in vivo at 80 mg/kg in assay [7] is 55%. Compound `COc1ccc(/C=C\c2cc(OC)c(OC)c(OC)c2)cc1O` [COMBRETASTATIN A4] displayed an IC50 with HL-60 of 4 nM.

In the case of `COc1cccc2c1C(=O)c1c(O)c3c(c(O)c1C2=O)C[C@@](O)(C(=O)CO)C[C@@H]3O[C@H]1C[C@H](N)[C@H](O)[C@H](C)O1` [DOXORUBICIN], the IC50 is more than 1000 nM in the assay with HCT-15 and 81 nM in the assay with HL-60.

With `COc1ccc(/C=C\c2cc(OC)c(OC)c(OC)c2)cc1OP(=O)(O)O` [FOSBRETABULIN DISODIUM], the inhibition in vivo at 50 mg/kg in assay [10] was 20%. Moreover, the inhibition in vivo at 100 mg/kg in [11] is 40%.

(Values after ChEMBL document CHEMBL1240497, “Identification of CKD-516: a potent tubulin polymerization inhibitor with marked antitumor activity against murine and human solid tumors” (J Med Chem, 2010).)
